These results are taken from ChEMBL document CHEMBL1143468, “Novel 3,4-diarylpyrazolines as potent cannabinoid CB1 receptor antagonists with lower lipophilicity” (Bioorg Med Chem Lett, 2005).

Data set [1] addresses Cannabinoid receptor 2 (Homo sapiens, UniProt P34972). Put plainly: Displacement of specific CP-55940 binding in CHO cells stably transfected with human cannabinoid receptor 2. Type of data set: cell-based.
In data set [2] the target is Cannabinoid receptor 1 (Homo sapiens, UniProt P21554). Put plainly: biochemical. Type of data set: cell-based, CHO.
Data set [3] can be described thus: Partition coefficient (logP) (HPLC). The following applies: octanol/water. Type of data set: physicochemical. In short, it runs like this:
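logP was measured with a validated reverse-phase HPLC method.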

Data set [4] relates to Mus musculus. Description: Antagonism of WIN-55212-2 induced hypothermia in mice expressed as least effective dose upon peroral administration. It is filed as functional.
The target of data set [5] is P-glycoprotein (ABCB1) (Homo sapiens, UniProt P08183). Description: P-glycoprotein-based membrane transport factor, expressed as the ratio of the bottom to top transport and top to bottom transport. The following applies: not told.
The subject of data set [6] is Rattus norvegicus. Put plainly: Antagonism of CP-55940 induced hypotension in rat expressed as effective dose upon peroral administration. The following applies: po.

Molecules are shown by their SMILES.

Cannabinoid receptor 2, sequence (P34972 whole entry): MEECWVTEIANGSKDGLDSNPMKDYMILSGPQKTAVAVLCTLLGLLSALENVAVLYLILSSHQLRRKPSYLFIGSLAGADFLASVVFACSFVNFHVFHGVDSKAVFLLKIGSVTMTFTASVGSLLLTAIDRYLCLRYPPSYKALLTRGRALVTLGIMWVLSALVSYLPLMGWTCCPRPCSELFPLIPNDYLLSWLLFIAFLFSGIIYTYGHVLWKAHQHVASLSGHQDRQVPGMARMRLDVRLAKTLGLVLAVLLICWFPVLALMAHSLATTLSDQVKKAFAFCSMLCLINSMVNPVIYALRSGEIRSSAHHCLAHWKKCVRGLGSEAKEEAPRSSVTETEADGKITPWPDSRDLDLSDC
P-glycoprotein (ABCB1), sequence (P08183 whole entry): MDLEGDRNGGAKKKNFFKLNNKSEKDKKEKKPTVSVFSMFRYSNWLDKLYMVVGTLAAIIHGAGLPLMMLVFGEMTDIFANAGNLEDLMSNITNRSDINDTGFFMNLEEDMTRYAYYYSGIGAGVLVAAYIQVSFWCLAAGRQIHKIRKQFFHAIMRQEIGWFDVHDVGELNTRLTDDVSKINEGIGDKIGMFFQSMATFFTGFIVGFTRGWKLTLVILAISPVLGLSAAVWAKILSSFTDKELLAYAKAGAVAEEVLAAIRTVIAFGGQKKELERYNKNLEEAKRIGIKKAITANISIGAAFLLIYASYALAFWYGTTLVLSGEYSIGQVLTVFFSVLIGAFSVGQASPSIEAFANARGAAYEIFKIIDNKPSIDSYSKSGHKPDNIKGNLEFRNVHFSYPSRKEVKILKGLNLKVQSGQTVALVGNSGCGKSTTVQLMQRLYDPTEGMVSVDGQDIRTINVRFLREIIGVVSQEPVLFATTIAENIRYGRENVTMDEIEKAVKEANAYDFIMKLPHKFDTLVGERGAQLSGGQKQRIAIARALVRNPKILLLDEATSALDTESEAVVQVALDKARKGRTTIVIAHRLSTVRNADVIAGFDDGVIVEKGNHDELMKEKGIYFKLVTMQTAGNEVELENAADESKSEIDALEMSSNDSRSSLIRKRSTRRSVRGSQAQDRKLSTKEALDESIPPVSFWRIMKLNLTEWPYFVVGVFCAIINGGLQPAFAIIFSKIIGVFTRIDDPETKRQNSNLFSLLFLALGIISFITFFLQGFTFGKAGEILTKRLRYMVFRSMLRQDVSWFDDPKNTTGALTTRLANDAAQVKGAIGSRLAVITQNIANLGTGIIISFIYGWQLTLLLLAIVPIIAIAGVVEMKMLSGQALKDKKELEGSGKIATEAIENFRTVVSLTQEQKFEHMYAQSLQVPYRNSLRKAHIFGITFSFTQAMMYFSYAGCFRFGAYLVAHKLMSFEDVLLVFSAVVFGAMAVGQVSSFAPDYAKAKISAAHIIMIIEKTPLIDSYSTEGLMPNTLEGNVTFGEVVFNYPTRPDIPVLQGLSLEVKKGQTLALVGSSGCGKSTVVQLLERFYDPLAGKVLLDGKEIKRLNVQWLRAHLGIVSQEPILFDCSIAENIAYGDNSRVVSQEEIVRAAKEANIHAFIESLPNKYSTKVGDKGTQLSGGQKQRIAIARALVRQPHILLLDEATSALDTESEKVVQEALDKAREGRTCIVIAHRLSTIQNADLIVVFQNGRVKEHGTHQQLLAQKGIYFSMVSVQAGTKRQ
Cannabinoid receptor 1, sequence (P21554 whole entry): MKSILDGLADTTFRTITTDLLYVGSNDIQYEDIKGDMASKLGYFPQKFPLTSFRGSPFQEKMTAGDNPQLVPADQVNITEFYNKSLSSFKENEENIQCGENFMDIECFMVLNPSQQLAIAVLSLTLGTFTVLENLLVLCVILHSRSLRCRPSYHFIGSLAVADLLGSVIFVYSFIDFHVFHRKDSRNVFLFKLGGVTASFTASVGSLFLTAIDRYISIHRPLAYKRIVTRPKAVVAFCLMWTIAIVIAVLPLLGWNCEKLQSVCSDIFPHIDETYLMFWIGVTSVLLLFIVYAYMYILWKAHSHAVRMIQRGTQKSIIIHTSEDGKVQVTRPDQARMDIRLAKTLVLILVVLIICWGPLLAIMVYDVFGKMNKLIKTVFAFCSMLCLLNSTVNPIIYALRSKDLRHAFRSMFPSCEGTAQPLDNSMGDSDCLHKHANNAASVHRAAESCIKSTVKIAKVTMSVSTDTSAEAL

As to `C/N=C(\NS(=O)(=O)N(C)C(C)C)N1CC(c2ccccc2)C(c2ccc(Cl)cc2)=N1` (stereo not drawn), the values for the Ki in data set [1] and in data set [2] were 1.13 µM and 0.032 µM, respectively.

Take `CCN(CC)S(=O)(=O)N/C(=N\C)N1CC(c2ccccc2)C(c2ccc(Cl)cc2)=N1` (stereo not drawn): in data set [3], the logP – broadly, a log measure of how a compound divides between an organic and an aqueous phase – came out at 4.8. In data set [4], this compound yielded an LED of 3 mg/kg. Further, the efflux ratio (in general, a quotient of directional permeabilities that is used to spot active efflux) in data set [5] is 1.5. In addition, the Ki (as a rule, the dissociation constant of the complex between target and ligand, obtained from inhibition or displacement) was determined as 3.27 µM in data set [1] and 0.03 µM in data set [2]. In data set [6], the ED50 (in general, the dose at which the effect has come halfway, by size or by number of responders) turned out to be 20 mg/kg.

`CN=C(NS(=O)(=O)N1CCCC1)N1CC(c2ccccc2)C(c2ccc(Cl)cc2)=N1` (stereo not drawn): the inhibitory constant (Ki) in data set [1] turned out to be 1.6 µM; in data set [2], 0.231 µM.

In the case of `CNC(=NS(=O)(=O)N1CCCCCCC1)N1CC(c2ccccc2)C(c2ccc(Cl)cc2)=N1` (stereo not drawn), the inhibitory constant (Ki) in data set [1] was found to be 2.58 µM; in data set [2], 0.125 µM.

Turning to `CC/N=C(\NS(=O)(=O)N(CC)CC)N1CC(c2ccccc2)C(c2ccc(Cl)cc2)=N1` (stereo not drawn), the values for the Ki in data set [1] and in data set [2] were 2.86 µM and 0.209 µM, respectively.

With `CN/C(=N\S(=O)(=O)N1CCCCC1)N1C[C@H](c2ccccc2)C(c2ccc(Cl)cc2)=N1`, the logP in data set [3] was found to be 4.8. Further, the LED in data set [4] is 10 mg/kg. Also, in data set [5], the efflux ratio came out at 1.4. In addition, the ED50 in data set [6] was 8 mg/kg.

`C/N=C(\NS(=O)(=O)N1CCSCC1)N1CC(c2ccccc2)C(c2ccc(Cl)cc2)=N1` (stereo not drawn): the results for the inhibition constant Ki in data set [1] and in data set [2] were 3.53 µM and 0.024 µM, respectively.

In turn, `CN=C(NS(=O)(=O)N1CCS(=O)(=O)CC1)N1CC(c2ccccc2)C(c2ccc(Cl)cc2)=N1` (stereo not drawn) registered a Ki in data set [2] of 0.832 µM.

As for `C/N=C(\NS(=O)(=O)N1CCOCC1)N1CC(c2ccccc2)C(c2ccc(Cl)cc2)=N1` (stereo not drawn), the logP in data set [3] came to 3.8. Besides, in data set [4], the LED was 3 mg/kg. This compound also returned a Ki in data set [1] of 5.37 µM. In data set [6], the 50% effect level (ED50) was put at a dose of 27 mg/kg.

As for `C/N=C(\NS(=O)(=O)N(C)C)N1CC(c2ccccc2)C(c2ccc(Cl)cc2)=N1` (stereo not drawn), the affinity in data set [1], expressed as Ki, was 3.83 µM.

Consider `CCN(C)S(=O)(=O)NC(=NC)N1CC(c2ccccc2)C(c2ccc(Cl)cc2)=N1` (stereo not drawn), for which the Ki was 1.87 µM in data set [1] and 0.117 µM in data set [2].

For the compound `CNC(=NS(=O)(=O)N1CCCCC1)N1CC(c2ccccc2)C(c2ccc(Cl)cc2)=N1` (stereo not drawn), affinity in data set [1] was put at a Ki of 1.32 µM.

`CCN(CC)S(=O)(=O)N=C(NC(C)C)N1CC(c2ccccc2)C(c2ccc(Cl)cc2)=N1` (stereo not drawn): the Ki in data set [1] turned out to be 2.75 µM; in data set [2], 0.06 µM.

As for `CN/C(=N\S(=O)(=O)N1CCCCCC1)N1CC(c2ccccc2)C(c2ccc(Cl)cc2)=N1` (stereo not drawn), the Ki in data set [1] came to 1.03 µM; in data set [2] it was 0.155 µM.

Compound `CN/C(=N\S(=O)(=O)c1ccc(Cl)cc1)N1C[C@H](c2ccccc2)C(c2ccc(Cl)cc2)=N1` [IBIPINABANT] gave a logP in data set [3] of 5.1. Moreover, in data set [4], the LED was 3 mg/kg. The same compound came in with an ED50 in data set [6] of 5.5 mg/kg.

Compound `CCN(CC)S(=O)(=O)NC(=NC)N1CC(c2cccnc2)C(c2ccc(Cl)cc2)=N1` (stereo not drawn) showed a log partition coefficient (logP) in data set [3] of 3.2. Further, in data set [5], the efflux ratio turned out to be 3.4. For the same compound, the Ki in data set [1] was 9.08 µM; in data set [2], 0.141 µM. Besides, in data set [6], the ED50 is > 30 mg/kg.

Consider `Cc1c(C(=O)NN2CCCCC2)nn(-c2ccc(Cl)cc2Cl)c1-c1ccc(Cl)cc1` [RIMONABANT], for which the LED in data set [4] worked out at 3 mg/kg. In data set [6], this compound yielded an ED50 of 3.2 mg/kg.
